# From ChEMBL document CHEMBL5500387, “Design, synthesis of combretastatin A-4 piperazine derivatives as potential antitumor agents by inhibiting tubulin polymerization and inducing autophagy in HCT116 cells” (Eur J Med Chem, 2024)
# Tests used:
# [1] = system: A549; assay: Induction of apoptosis in human A549 cells assessed as dead cells at 0.1 uM measured after 24 hrs by Annexin V-APC/PI staining based flow cytometry analysis (reference value: 0.50%); type: functional
# [2] = system: A549; assay: Induction of cell cycle arrest in human A549 cells assessed as accumulation of cells at G2/M phase at 0.2 uM measured after 24 hrs by PI/RNase staining based analysis (reference value: 10.22%); type: functional
# [3] = system: A549; assay: Induction of cell cycle arrest in human A549 cells assessed as accumulation of cells at G0/G1 phase at 0.2 uM measured after 24 hrs by PI/RNase staining based analysis (reference value: 41.91%); type: functional
# [4] = system: HCT-116; assay: Inhibition of cell migration in human HCT-116 cells measured after 24 hrs by crystal violet staining based fluorescent inverted microscopic analysis; type: functional; details: dose 0.1-0.3 µM
# In short: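 Uncoated Transwell inserts were seeded with HCT116 cells (1×10^4) in the upper chamber, with complete medium below. Treated 24 h at 37 °C, 5% CO2, with 0.1, 0.2 or 0.3 μM or 0.1% DMSO. Fixed with 4% paraformaldehyde, stained with 0.1% crystal violet, migrated cells imaged and counted. At least three replicates.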
# [5] = system: HCT-116; assay: Induction of cell cycle arrest in human HCT-116 cells assessed as accumulation of cells at G2/M phase at 0.1 uM measured after 24 hrs by PI/RNase staining based flow cytometry analysis (reference value: 28.83%); type: functional
# [6] = system: A549; assay: Cytotoxicity against human A549 cells assessed as inhibition of cell proliferation measured after 72 hrs by CCK-8 assay; type: functional, cell-based; details: A549, 72 h
# In short: (§1)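 Cells seeded at 2×10^3 per well and grown overnight in 10% FBS medium: HCT116 in McCoy's 5A, A549 and AGS in F-12K, SK-MES-1 in DMEM. Compounds added at varied concentrations with 0.1% DMSO control, 72 h at 37 °C. 10% CCK-8 for 2 h, then A450 read. Survival = (As−Ab)/(Ac−Ab)×100%. IC50 from curve fitting.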
# [7] = Selectivity index, ratio of IC50 for human NCM460 cells to IC50 for human HCT-116 cells; type: toxicity; details: NCM460 cells and HCT-116 cells, read-out: Ratio IC50
# In short: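 The selectivity index is IC50 in NCM460 normal colonic epithelial cells (RPMI-1640, 10% FBS) divided by IC50 in HCT116. Both were measured by 72 h CCK-8 viability at 2×10^3 cells/well with A450 read-out.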
# [8] = system: A549; assay: Induction of apoptosis in human A549 cells assessed as early apoptotic cells at 0.2 uM measured after 24 hrs by Annexin V-APC/PI staining based flow cytometry analysis (reference value: 1.73%); type: functional
# [9] = system: HCT-116; assay: Induction of cell cycle arrest at G2/M phase in human HCT-116 cells assessed as reduction in Cyclin B1 protein expression measured after 48 hrs by Western blot analysis; type: functional, cell-based; details: dose 0.1-0.3 µM
# In short: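 HCT116 cells given 0.1, 0.2 or 0.3 μM for 48 h, with 0.1% DMSO control. Lysates run on SDS-PAGE and blotted to PVDF. Probed with anti-Cdc2 and anti-Cyclin B1 (1:1000), β-actin as loading control, HRP secondary, and chemiluminescence. Band quantities expressed relative to control set to 1. Three independent experiments.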
# [10] = system: A549; assay: Induction of apoptosis in human A549 cells assessed as early apoptotic cells at 0.1 uM measured after 24 hrs by Annexin V-APC/PI staining based flow cytometry analysis (reference value: 1.73%); type: functional
# [11] = system: A549; assay: Induction of cell cycle arrest in human A549 cells assessed as accumulation of cells at S phase at 0.3 uM measured after 24 hrs by PI/RNase staining based analysis (reference value: 24.95%); type: functional
# [12] = Toxicity in female BALB/c nude mouse xenografted with human HCT-116 cells assessed as adverse effects at 20 to 40 mg/kg, ip administered every 2 days for 20 days; type: organism-based; details: in vivo, 480 h, dose 20-40 mg/kg, time 20 day
# In short: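 Female BALB/c nude mice, 5 weeks old, bearing subcutaneous HCT116 xenografts (started at 100 mm³), randomised into groups of ten. Saline-injected ip controls. Body weight monitored throughout the 20-day intraperitoneal treatment.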
# [13] = system: HCT-116; assay: Induction of cell cycle arrest in human HCT-116 cells assessed as accumulation of cells at S phase at 0.3 uM measured after 24 hrs by PI/RNase staining based flow cytometry analysis (reference value: 38.29%); type: functional
# [14] = system: HCT-116; assay: Induction of autophagy in human HCT-116 cells assessed as increase in LC3-II protein expression measured after 24 hrs by Western blot analysis; type: functional, cell-based; details: dose 0.1-0.3 µM
# In short: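 HCT116 cells exposed for 24 h to 0.1, 0.2 or 0.3 μM. Lysed on ice and protein measured by BCA. […] Milk-blocked, probed with anti-LC3A/B or anti-phospho-SQSTM1/p62 (1:1000) plus β-actin, then HRP anti-rabbit and chemiluminescence. Bands normalised to control set to 1. Three independent experiments.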
# [15] = system: HCT-116; assay: Cytotoxicity against human HCT-116 cells assessed as inhibition of cell proliferation measured after 72 hrs by CCK-8 assay; type: functional, cell-based; details: HCT-116, 72 h; in short: as §1
# [16] = system: A549; assay: Induction of apoptosis in human A549 cells assessed as late apoptotic cells at 0.1 uM measured after 24 hrs by Annexin V-APC/PI staining based flow cytometry analysis (reference value: 0.86%); type: functional
# [17] = system: A549; assay: Induction of cell cycle arrest in human A549 cells assessed as accumulation of cells at S phase at 0.1 uM measured after 24 hrs by PI/RNase staining based analysis (reference value: 24.95%); type: functional
# [18] = Octanol-water partition coefficient, log P of the compound at pH 7.4 at 4 mg measured after 24 hrs by liquid chromatography; type: physicochemical
# In short: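 4 mg of compound was dissolved in 1 mL water-saturated n-octanol and held 24 h at room temperature, then centrifuged. The supernatant was mixed with an equal volume of octanol-saturated water, stood 24 h, centrifuged and the phases separated. Phase concentrations were measured by LC standard curves. log P = log(C_octanol/C_water). At least three independent runs.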
# [19] = biological target: Tubulin (Homo sapiens) (UniProt P68371+Q9H4B7+P0DPH7+P68366+Q13509+Q71U36+P04350+Q3ZCM7+P07437+P68363+Q9BQE3+Q6PEY2+Q13885+Q9BVA1+Q9BUF5); assay: Inhibition of tubulin polymerization in human HCT-116 cells measured after 48 hrs by immunofluorescent staining based analysis; type: cell-based; details: dose 0.1-0.3 µM
# In short: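 HCT116 cells (1×10^5/well suspension) settled on glass slides overnight at 37 °C, 5% CO2. Treated 48 h with 0.1, 0.2 or 0.3 μM, or 0.1% DMSO. Fixed in 4% paraformaldehyde, permeabilised with 0.5% Triton X-100, blocked. Anti-α-tubulin (1:4000) at 4 °C overnight, then Alexa488 anti-mouse IgG 1 h. DAPI mount, confocal imaging.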
# [20] = system: HCT-116; assay: Induction of cell cycle arrest in human HCT-116 cells assessed as accumulation of cells at G0/G1 phase at 0.1 uM measured after 24 hrs by PI/RNase staining based flow cytometry analysis (reference value: 32.88%); type: functional
# [21] = system: A549; assay: Induction of cell cycle arrest in human A549 cells assessed as accumulation of cells at G2/M phase at 0.1 uM measured after 24 hrs by PI/RNase staining based analysis (reference value: 10.22%); type: functional
compound,measurement,setting,value
COc1ccc(/C=C(/C(=O)N2CCN(c3ccc(C)cc3)CC2)c2cc(OC)c(OC)c(OC)c2)cc1O,Activity,[1],0.83%
same,Activity,[2],8.51%
same,Activity,[3],77.73%
same,inhibition,[4],Dose-Dependent Effect
same,Activity,[5],33.79%
same,IC50,[6],253 nM
same,selectivity ratio,[7],4.8
same,Activity,[8],17.43%
same,Activity,[9],Dose-Dependent Effect
same,Activity,[10],10.34%
same,Activity,[11],7.17%
same,Activity,[12],Non-Toxic
same,Activity,[13],6.31%
same,Activity,[14],Dose-Dependent Effect
same,IC50,[15],227 nM
same,Activity,[16],2.78%
same,Activity,[17],24.95%
same,logD at 24 h,[18],-0.013
same,inhibition,[19],Dose-Dependent Effect
same,Activity,[20],34.26%
same,Activity,[21],5.75%
